Assay results from ChEMBL document CHEMBL5356993, “Novel pyrazolo[3,4-d]pyrimidine derivatives: design, synthesis, anticancer evaluation, VEGFR-2 inhibition, and antiangiogenic activity” (RSC Med Chem, 2023).
pIC50: −log10 of the molar value.

Tested on: NCI-H460
Assay: Antiproliferative activity against human NCI-H460 cells assessed as cell growth inhibition at 10 uM incubated for 48 hrs by SRB assay relative to control
Type: functional
Settings: read-out: GI
`Cc1nc2c(cnn2-c2ccccc2)c(=O)n1-c1ccc(NC(=O)c2ccccc2)cc1` showed an inhibition of growth at 10 µM of 27.9%.

Tested on: NCI-H522
Assay: Antiproliferative activity against human NCI-H522 cells assessed as cell growth inhibition at 10 uM incubated for 48 hrs by SRB assay relative to control
Type: functional
Settings: read-out: GI
Method in brief: (§1)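 Cells plated in 96-well plates at […] cells/well and preincubated 24 h at 37 °C, 5% CO2. Time-zero plates were TCA-fixed. Compound was diluted in medium with 50 µg/mL gentamicin and cells exposed for 48 h. Adherent cells fixed with 10% final TCA; suspension cells with 16% final TCA. Plates stained with 0.4% SRB in 1% acetic acid, dye solubilized in 10 mM Trizma, absorbance read at 515 nm. Percent growth calculated against time-zero and control.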
`Cc1nc2c(cnn2-c2ccccc2)c(=O)n1-c1ccc(NC(=O)c2ccccc2)cc1` gave an inhibition of growth at 10 µM of 20.7%.

Tested on: HCC 2998
Assay: Antiproliferative activity against human HCC 2998 cells assessed as cell growth inhibition at 10 uM incubated for 48 hrs by SRB assay relative to control
Type: functional
Settings: read-out: GI
`Cc1nc2c(cnn2-c2ccccc2)c(=O)n1-c1ccc(NC(=O)c2ccccc2)cc1` gave an inhibition of growth at 10 µM of under 15%.

Tested on: HCT-116
Assay: Antiproliferative activity against human HCT-116 cells assessed as cell growth inhibition at 10 uM incubated for 48 hrs by SRB assay relative to control
Type: functional
Settings: read-out: GI
Work on `Cc1nc2c(cnn2-c2ccccc2)c(=O)n1-c1ccc(NC(=O)c2ccccc2)cc1` yielded an inhibition of growth at 10 µM of 41.9%.

Tested on: HCT-15
Assay: Antiproliferative activity against human HCT-15 cells assessed as cell growth inhibition at 10 uM incubated for 48 hrs by SRB assay relative to control
Type: functional
Settings: read-out: GI
Work on `Cc1nc2c(cnn2-c2ccccc2)c(=O)n1-c1ccc(NC(=O)c2ccccc2)cc1` yielded an inhibition of growth at 10 µM of 20.2%.

Tested on: SW-620
Assay: Antiproliferative activity against human SW620 cells assessed as cell growth inhibition at 10 uM incubated for 48 hrs by SRB assay relative to control
Type: functional
Settings: read-out: GI
Method in brief: (§2)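 Cells pre-incubated 24 h at 37°C, 5% CO2, then exposed to compound (DMSO stock diluted in medium with 50 µg/mL gentamicin) for 48 h. Adherent cells fixed with cold TCA (final 10%, 60 min, 4°C); suspension cells fixed with 16% TCA final. Stained with 0.4% SRB in 1% acetic acid for 10 min, dye solubilized in 10 mM Trizma base, absorbance read at 515 nm. Growth calculated against time-zero and untreated control plates.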
Work on `Cc1nc2c(cnn2-c2ccccc2)c(=O)n1-c1ccc(NC(=O)c2ccccc2)cc1` yielded an inhibition of growth at 10 µM of under 15%.

Tested on: SF-539
Assay: Antiproliferative activity against human SF-539 cells assessed as cell growth inhibition at 10 uM incubated for 48 hrs by SRB assay relative to control
Type: functional
Settings: read-out: GI
Method in brief: as §1
With `Cc1nc2c(cnn2-c2ccccc2)c(=O)n1-c1ccc(NC(=O)c2ccccc2)cc1` the inhibition of growth at 10 µM was 19.8%.

Tested on: LOX IMVI
Assay: Antiproliferative activity against human LOX IMVI cells assessed as cell growth inhibition at 10 uM incubated for 48 hrs by SRB assay relative to control
Type: functional
Settings: read-out: GI
Work on `Cc1nc2c(cnn2-c2ccccc2)c(=O)n1-c1ccc(NC(=O)c2ccccc2)cc1` yielded an inhibition of growth at 10 µM of 26.8%.

Tested on: M14
Assay: Antiproliferative activity against human M14 cells assessed as cell growth inhibition at 10 uM incubated for 48 hrs by SRB assay relative to control
Type: functional
Settings: read-out: GI
Method in brief: as §1
With `Cc1nc2c(cnn2-c2ccccc2)c(=O)n1-c1ccc(NC(=O)c2ccccc2)cc1` the inhibition of growth at 10 µM was 23.6%.

Tested on: MDA-MB-435
Assay: Antiproliferative activity against human MDA-MB-435 cells assessed as cell growth inhibition at 10 uM incubated for 48 hrs by SRB assay relative to control
Type: functional
Settings: read-out: GI
`Cc1nc2c(cnn2-c2ccccc2)c(=O)n1-c1ccc(NC(=O)c2ccccc2)cc1` gave an inhibition of growth at 10 µM of 27.2%.

Tested on: SK-MEL-5
Assay: Antiproliferative activity against human SK-MEL-5 cells assessed as cell growth inhibition at 10 uM incubated for 48 hrs by SRB assay relative to control
Type: functional
Settings: read-out: GI
Method in brief: as §1
Work on `Cc1nc2c(cnn2-c2ccccc2)c(=O)n1-c1ccc(NC(=O)c2ccccc2)cc1` yielded an inhibition of growth at 10 µM of 76.2%.

Tested on: UACC-62
Assay: Antiproliferative activity against human UACC-62 cells assessed as cell growth inhibition at 10 uM incubated for 48 hrs by SRB assay relative to control
Type: functional
Settings: read-out: GI
Method in brief: as §2
`Cc1nc2c(cnn2-c2ccccc2)c(=O)n1-c1ccc(NC(=O)c2ccccc2)cc1` showed an inhibition of growth at 10 µM of 36.8%.

Tested on: OVCAR-4
Assay: Antiproliferative activity against human OVCAR-4 cells assessed as cell growth inhibition at 10 uM incubated for 48 hrs by SRB assay relative to control
Type: functional
Settings: read-out: GI
`Cc1nc2c(cnn2-c2ccccc2)c(=O)n1-c1ccc(NC(=O)c2ccccc2)cc1` gave an inhibition of growth at 10 µM of 53.2%.

Tested on: 786-0
Assay: Antiproliferative activity against human 786-0 cells assessed as cell growth inhibition at 10 uM incubated for 48 hrs by SRB assay relative to control
Type: functional
Settings: read-out: GI
For `Cc1nc2c(cnn2-c2ccccc2)c(=O)n1-c1ccc(NC(=O)c2ccccc2)cc1`, the inhibition of growth at 10 µM was 20.4%.

Tested on: A498
Assay: Antiproliferative activity against human A498 cells assessed as cell growth inhibition at 10 uM incubated for 48 hrs by SRB assay relative to control
Type: functional
Settings: read-out: GI
Method in brief: as §1
In the case of `Cc1nc2c(cnn2-c2ccccc2)c(=O)n1-c1ccc(NC(=O)c2ccccc2)cc1`, the inhibition of growth at 10 µM was under 15%.

Tested on: TK-10
Assay: Antiproliferative activity against human TK-10 cells assessed as cell growth inhibition at 10 uM incubated for 48 hrs by SRB assay relative to control
Type: functional
Settings: read-out: GI
Method in brief: as §2
For `Cc1nc2c(cnn2-c2ccccc2)c(=O)n1-c1ccc(NC(=O)c2ccccc2)cc1`, the inhibition of growth at 10 µM was 18.6%.

Tested on: T47D
Assay: Antiproliferative activity against human T47D cells assessed as cell growth inhibition at 10 uM incubated for 48 hrs by SRB assay relative to control
Type: functional
Settings: read-out: GI
Method in brief: as §2
For `Cc1nc2c(cnn2-c2ccccc2)c(=O)n1-c1ccc(NC(=O)c2ccccc2)cc1`, the inhibition of growth at 10 µM was 72.4%.

Tested on: NCI-H23
Assay: Antiproliferative activity against human NCI-H23 cells assessed as cell growth inhibition at 10 uM incubated for 48 hrs by SRB assay relative to control
Type: functional
Settings: read-out: GI
For `Cc1nc2c(cnn2-c2ccccc2)c(=O)n1-c1ccc(NC(=O)c2ccccc2)cc1`, the inhibition of growth at 10 µM was 45.5%.

Tested on: HOP-62
Assay: Antiproliferative activity against human HOP-62 cells assessed as cell growth inhibition at 10 uM incubated for 48 hrs by SRB assay relative to control
Type: functional
Settings: read-out: GI
Compound `Cc1nc2c(cnn2-c2ccccc2)c(=O)n1-c1ccc(NC(=O)c2ccccc2)cc1` has an inhibition of growth at 10 µM of 37.9%.

Tested on: EKVX
Assay: Antiproliferative activity against human EKVX cells assessed as cell growth inhibition at 10 uM incubated for 48 hrs by SRB assay relative to control
Type: functional
Settings: read-out: GI
With `Cc1nc2c(cnn2-c2ccccc2)c(=O)n1-c1ccc(NC(=O)c2ccccc2)cc1` the inhibition of growth at 10 µM was 65.7%.

Tested on: K562
Assay: Antiproliferative activity against human K562 cells assessed as cell growth inhibition at 10 uM incubated for 48 hrs by SRB assay relative to control
Type: functional
Settings: read-out: GI
`Cc1nc2c(cnn2-c2ccccc2)c(=O)n1-c1ccc(NC(=O)c2ccccc2)cc1` showed an inhibition of growth at 10 µM of 66.8%.

Tested on: HL-60(TB)
Assay: Antiproliferative activity against human HL-60(TB) cells assessed as cell growth inhibition at 10 uM incubated for 48 hrs by SRB assay relative to control
Type: functional
Settings: read-out: GI
Method in brief: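 Cells were plated at […] cells/well and preincubated 24 h at 37°C, 5% CO2, with time-zero plates TCA-fixed. Compound was diluted from DMSO stock in medium with 50 µg/mL gentamicin, then exposed for 48 h. Settled suspension cells were fixed with 80% TCA (final 16%), stained with 0.4% SRB and solubilized in 10 mM Trizma, A515. Growth was taken relative to Tz and control.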
In the case of `Cc1nc2c(cnn2-c2ccccc2)c(=O)n1-c1ccc(NC(=O)c2ccccc2)cc1`, the inhibition of growth at 10 µM was 18.5%.

Tested on: CCRF-CEM
Assay: Antiproliferative activity against human CCRF-CEM cells assessed as cell growth inhibition at 10 uM incubated for 48 hrs by SRB assay relative to control
Type: functional
Settings: read-out: GI
Method in brief: as §1
With `Cc1nc2c(cnn2-c2ccccc2)c(=O)n1-c1ccc(NC(=O)c2ccccc2)cc1` the inhibition of growth at 10 µM was 49.5%.

Tested on: not listed separately
Assay: Cytotoxicity against human MCF-10A cells assessed as cell growth inhibition incubated for 72 hrs by MTT assay
Settings: not given
`Cc1nc2c(cnn2-c2ccccc2)c(=O)n1-c1ccc(NC(=O)c2ccccc2)cc1` showed an IC50 at 72 h of 55.5 µM.

Tested on: MDA-MB-468
Assay: Cytotoxicity against human MDA-MB-468 cells assessed as cell growth inhibition incubated for 72 hrs by MTT assay
Type: functional, cell-based
Settings: MDA-MB-468, 72 h
Compound `Cc1nc2c(cnn2-c2ccccc2)c(=O)n1-c1ccc(NC(=O)c2ccccc2)cc1` has a pIC50 of 4.57.

Tested on: T47D
Assay: Cytotoxicity against human T47D cells assessed as cell growth inhibition incubated for 72 hrs by MTT assay
Type: functional, cell-based
Settings: not given
With `Cc1nc2c(cnn2-c2ccccc2)c(=O)n1-c1ccc(NC(=O)c2ccccc2)cc1` the pIC50 was 4.45.

Tested on: not listed separately
Assay: Selectivity index, ratio of IC50 for human MCF-10A cells to IC50 for human MDA-MB-468 cells
Settings: MCF-10A cells versus MDA-MB-468 cells
`Cc1nc2c(cnn2-c2ccccc2)c(=O)n1-c1ccc(NC(=O)c2ccccc2)cc1` gave a selectivity ratio of 2.05.

Tested on: not listed separately
Assay: Selectivity index, ratio of IC50 for human MCF-10A cells to IC50 for human T47D cells
Settings: MCF-10A cells versus T47D cells
`Cc1nc2c(cnn2-c2ccccc2)c(=O)n1-c1ccc(NC(=O)c2ccccc2)cc1` showed a selectivity ratio of 1.56.

Biological target: Vascular endothelial growth factor receptor 2 (Homo sapiens, UniProt P35968)
Sequence (P35968 whole entry): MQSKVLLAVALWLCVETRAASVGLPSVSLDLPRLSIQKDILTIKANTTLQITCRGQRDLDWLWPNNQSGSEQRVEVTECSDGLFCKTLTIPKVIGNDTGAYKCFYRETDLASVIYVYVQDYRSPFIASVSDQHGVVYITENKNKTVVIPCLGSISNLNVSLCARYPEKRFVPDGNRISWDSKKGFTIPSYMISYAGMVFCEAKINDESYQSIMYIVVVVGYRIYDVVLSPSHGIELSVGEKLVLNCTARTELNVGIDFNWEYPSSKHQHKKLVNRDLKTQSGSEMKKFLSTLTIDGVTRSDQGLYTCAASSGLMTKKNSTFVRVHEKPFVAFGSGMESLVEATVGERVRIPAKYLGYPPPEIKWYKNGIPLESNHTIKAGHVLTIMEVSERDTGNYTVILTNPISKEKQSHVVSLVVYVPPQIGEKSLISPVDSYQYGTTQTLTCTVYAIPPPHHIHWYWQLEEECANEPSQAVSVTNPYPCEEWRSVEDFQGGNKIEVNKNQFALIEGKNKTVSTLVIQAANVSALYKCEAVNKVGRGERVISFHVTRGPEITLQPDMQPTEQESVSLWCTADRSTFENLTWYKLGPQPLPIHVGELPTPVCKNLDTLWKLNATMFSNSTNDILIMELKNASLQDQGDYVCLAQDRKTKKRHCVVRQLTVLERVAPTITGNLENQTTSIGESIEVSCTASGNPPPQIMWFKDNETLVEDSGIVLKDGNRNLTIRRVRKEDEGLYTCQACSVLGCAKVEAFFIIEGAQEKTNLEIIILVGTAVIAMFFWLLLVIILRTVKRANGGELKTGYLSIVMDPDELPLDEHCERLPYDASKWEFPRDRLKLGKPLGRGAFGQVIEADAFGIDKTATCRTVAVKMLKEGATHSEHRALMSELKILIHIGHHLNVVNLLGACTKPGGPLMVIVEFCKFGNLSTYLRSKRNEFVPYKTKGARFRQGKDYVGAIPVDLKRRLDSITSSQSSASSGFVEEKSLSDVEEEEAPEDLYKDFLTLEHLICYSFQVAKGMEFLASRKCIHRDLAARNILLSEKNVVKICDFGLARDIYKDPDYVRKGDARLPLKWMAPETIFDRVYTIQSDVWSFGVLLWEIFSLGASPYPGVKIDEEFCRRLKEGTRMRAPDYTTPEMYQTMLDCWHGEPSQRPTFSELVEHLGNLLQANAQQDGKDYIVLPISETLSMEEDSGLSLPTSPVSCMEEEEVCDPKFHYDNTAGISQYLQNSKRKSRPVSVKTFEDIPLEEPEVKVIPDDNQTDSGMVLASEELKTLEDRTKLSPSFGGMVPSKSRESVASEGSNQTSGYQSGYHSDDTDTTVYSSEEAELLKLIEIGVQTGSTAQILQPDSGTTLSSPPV
Assay: Inhibition of VEGFR-2 (unknown origin) incubated for 45 mins by Kinase-Glo Max assay
Settings: not given
`Cc1nc2c(cnn2-c2ccccc2)c(=O)n1-c1ccc(NC(=O)c2ccccc2)cc1` gave a pIC50 of 6.75.
